The source made the active and inactive calls. No cut-off for these calls is given here.
Columns and labels:
COLO 205 [1] = test: Induction of cell cycle arrest in human COLO205 cells assessed as increase in accumulation of cells at G2/M phase at 2 uM after 24 hrs by PI/RNase staining based flow cytometry (reference value: 18.6%); assay type: functional
Summary of the method: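 Positive-control arm of the COLO 205 cell-cycle assay: nocodazole 2 μM for 24 h. Culture conditions as above (RPMI, 10% FBS, 37 °C, 5% CO2). Ethanol-fixed cells stained with PI/RNase 40 min at 37 °C and analysed by imaging cytometry for phase distribution. Three independent experiments.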

CCRF-CEM [2] = test: Antiproliferative activity against human CCRF-CEM cells assessed as cell growth at 10 uM after 48 hrs by sulforhodamine B assay relative to control; assay type: functional; details: pooled result: one value given for 60 cell lines, strains, targets or settings, read-out: Activity
Summary of the method: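 NCI-60 one-dose screen: cells exposed to test compound at a single 10 μM concentration, viability after 48 h read by sulforhodamine B staining; value is growth percent versus negative control, with a time-zero cell control used to determine total cell growth.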

CCRF-CEM [3] = test: Antiproliferative activity against human CCRF-CEM cells assessed as growth inhibition after 48 hrs by sulforhodamine B assay; assay type: functional; details: pooled result: one value given for 58 cell lines, strains, targets or settings
HCT-15 = test: Antiproliferative activity against human HCT15 cells assessed as growth inhibition after 48 hrs by sulforhodamine B assay; assay type: functional; details: HCT-15, 48 h
UO-31 = test: Antiproliferative activity against human UO31 cells assessed as growth inhibition after 48 hrs by sulforhodamine B assay; assay type: functional; details: UO-31, 48 h
Summary of the method: (§1)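 NCI-60 five-dose follow-up, run only when the one-dose screen indicated activity. Doses 100 μM down to 0.01 μM in log steps (0.01, 0.1, 1, 10, 100 μM). 48 h incubation with sulforhodamine B read-out. A time-zero cell control allowed calculation of GI50 from % growth vs concentration dose–response curves.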

COLO 205 [4] = test: Antiproliferative activity against human COLO205 cells assessed as growth inhibition after 48 hrs by sulforhodamine B assay; assay type: functional; details: COLO 205, 48 h
SK-MEL-5 = test: Antiproliferative activity against human SK-MEL-5 cells assessed as growth inhibition after 48 hrs by sulforhodamine B assay; assay type: functional; details: SK-MEL-5, 48 h
UACC-257 [5] = test: Antiproliferative activity against human UACC257 cells assessed as growth inhibition after 48 hrs by sulforhodamine B assay; assay type: functional; details: UACC-257, 48 h; summary of the method: as §1
[6] = Selectivity ratio of GI50 for human NCI-H226 cells to GI50 for human NCI-H460 cells; assay type: functional
[7] = Selectivity ratio of GI50 for human Hs 578T cells to GI50 for human MCF7 cells; assay type: functional
[8] = Selectivity ratio of GI50 for human Hs 578T cells to GI50 for human T47D cells; assay type: functional
[9] = Selectivity ratio of GI50 for human Hs 578T cells to GI50 for human MDA-MB-468 cells; assay type: functional
[10] = Selectivity ratio of GI50 for human NCI-H226 cells to GI50 for human NCI-H23 cells; assay type: functional
[11] = Selectivity ratio of GI50 for human OVCAR5 cells to GI50 for human OVCAR4 cells; assay type: functional
[12] = Selectivity ratio of GI50 for human RXF 393 cells to GI50 for human CAKi1 cells; assay type: functional
UACC-257 [13] = test: Antiproliferative activity against human UACC257 cells assessed as reduction in cell viability after 48 hrs by SRB assay; assay type: functional; details: UACC-257, 48 h, read-out: LC50 (the source's name)
Summary of the method: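 NCI-60 five-dose testing at 100, 10, 1, 0.1 and 0.01 μM (log dilutions). After 48 h incubation, viability was read by sulforhodamine B staining. A time-zero cell control gave total growth per cell line. GI50, TGI and LC50 were calculated from % growth versus concentration curves.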

COLO 205 [14] = test: Induction of cell cycle arrest in human COLO205 cells assessed as cell population at G0/G1 phase at 10 uM after 48 hrs by PI/RNase staining based flow cytometry (reference value: 63.8%); assay type: functional
Summary of the method: (§2)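 COLO 205 cells grown at 37 °C, 5% CO2 in RPMI with 10% FBS and penicillin/streptomycin. Treated 48 h with 10 or 20 μM compound or DMSO vehicle. Cells trypsinized, fixed in ethanol 15 min on ice, stained with PI/RNase solution 40 min at 37 °C, then analysed by imaging cytometry. % cells per phase given as mean ± SD of three independent experiments.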

COLO 205 [15] = test: Induction of cell cycle arrest in human COLO205 cells assessed as cell population at S phase at 10 uM after 48 hrs by PI/RNase staining based flow cytometry (reference value: 16.3%); assay type: functional; summary of the method: as §2
COLO 205 [16] = test: Induction of cell cycle arrest in human COLO205 cells assessed as cell population at G2/M phase at 10 uM after 48 hrs by PI/RNase staining based flow cytometry (reference value: 18.6%); assay type: functional; summary of the method: as §2
COLO 205 [17] = test: Induction of cell cycle arrest in human COLO205 cells assessed as cell population at G0/G1 phase at 20 uM after 48 hrs by PI/RNase staining based flow cytometry (reference value: 63.8%); assay type: functional; summary of the method: as §2
COLO 205 [18] = test: Induction of cell cycle arrest in human COLO205 cells assessed as cell population at S phase at 20 uM after 48 hrs by PI/RNase staining based flow cytometry (reference value: 16.3%); assay type: functional; summary of the method: as §2
COLO 205 [19] = test: Induction of cell cycle arrest in human COLO205 cells assessed as cell population at G2/M phase at 20 uM after 48 hrs by PI/RNase staining based flow cytometry (reference value: 18.6%); assay type: functional; summary of the method: as §2
COLO 205 [20] = test: Induction of mitochondrial dysfunction in human COLO205 cells assessed as reduction in mitochondrial membrane potential by measuring shift in red to green fluorescence after 48 hrs by JC-1 staining based inverted microscopic analysis; assay type: functional, cell-based
Summary of the method: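 COLO 205 cells (5 × 10^5) grown on coverslips overnight, then treated 48 h with 10 or 20 μM compound or DMSO. Fresh medium with 4 μg/mL JC-1 added for 30 min at 37 °C. Cells washed twice and imaged immediately by inverted fluorescence microscopy (40× objective) at room temperature, scoring red aggregate vs green monomer fluorescence.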

SMILES	growth at 10 µM (CCRF-CEM [2]) [%]	GI50 (CCRF-CEM [3]) [µM]	GI50 (HCT-15) [µM]	GI50 (UO-31) [µM]	other results
COC(=O)Nc1nc2cc(C(=O)c3cccs3)ccc2[nH]1					Activity (COLO 205 [1]): Active
COC(=O)[C@]12CC[C@@H](C)[C@H](C)[C@H]1C1=CC[C@@H]3[C@@]4(C)C[C@@H](O)[C@H](O)[C@@]5(C)COC(=C45)C[C@@]3(C)[C@]1(C)CC2	85.8				
COC(=O)[C@]12CC[C@@H](C)[C@H](C)[C@H]1C1=CC[C@@H]3[C@@]4(C)CC(=O)[C@H](O)[C@@](C)(CO)[C@@H]4C(=O)C[C@@]3(C)[C@]1(C)CC2	-22.4	10	10	10	
COC(=O)[C@]12CC[C@@H](C)[C@H](C)[C@H]1C1=CC[C@@H]3[C@@](C)(CC#N)C4=C(C[C@@]3(C)[C@]1(C)CC2)OC[C@]4(C)C=O	-18.1	4.9	4.9	4.9	
COC(=O)[C@]12CC[C@@H](C)[C@H](C)[C@H]1C1=CC(=O)[C@@H]3[C@@]4(C)C[C@@H](OC(C)=O)[C@H](OC(C)=O)[C@@](C)(COC(C)=O)[C@@H]4C(=O)C[C@@]3(C)[C@]1(C)CC2	45.8				
COC(=O)[C@]12CC[C@@H](C)[C@H](C)[C@H]1C1=CC[C@@H]3[C@@]4(C)C[C@@H](OC(=O)c5ccco5)[C@H](O)[C@@](C)(CO)[C@@H]4[C@H](O)C[C@@]3(C)[C@]1(C)CC2	-83	2.3	2.3	2.3	
COC(=O)[C@]12CC[C@@H](C)[C@H](C)[C@H]1C1=CC[C@@H]3[C@@]4(C)C[C@@H](OC(C)=O)[C@H](OC(C)=O)[C@@](C)(COC(C)=O)[C@@H]4[C@H](O)C[C@@]3(C)[C@]1(C)CC2	8	1.7	1.7	1.7	
COC(=O)[C@]12CC[C@@H](C)[C@H](C)[C@H]1C1=CC[C@@H]3[C@@]4(C)C[C@@H](O)[C@H](O)[C@@](C)(CO)C4=CC[C@@]3(C)[C@]1(C)CC2	-55.4	17	17	17	
COC(=O)[C@]12CC[C@@H](C)[C@H](C)[C@H]1C1=CC[C@@H]3[C@@]4(C)C[C@@H](O)[C@H](O)[C@@](C)(CO)[C@@H]4[C@H](O)C[C@@]3(C)[C@]1(C)CC2	-54.1	12.9	12.9	12.9	
COC(=O)[C@]12CC[C@@H](C)[C@H](C)[C@H]1C1=CC[C@@H]3[C@@]4(C)C=C(O)C(=O)[C@@]5(C)COC(=C54)C[C@@]3(C)[C@]1(C)CC2	-58.9	8.9	8.9	8.9	
COC(=O)[C@]12CC[C@@H](C)[C@H](C)[C@H]1C1=CC[C@@H]3[C@@]4(C)CC(=O)[C@H](OC(=O)c5ccco5)[C@@]5(C)COC(=C45)C[C@@]3(C)[C@]1(C)CC2	27.2	2.3	0.5	1.7	TGI (COLO 205 [4]): 3 µM; TGI (SK-MEL-5): 2.6 µM; TGI (UACC-257 [5]): 3 µM; RatioGI50 [6]: >100; RatioGI50 [7]: >100; RatioGI50 [8]: >100; RatioGI50 [9]: >100; RatioGI50 [10]: >50; RatioGI50 [11]: >50; RatioGI50 [12]: >50; CC50 (UACC-257 [13]): 50.1 µM; Activity (COLO 205 [14]): 88.4%; Activity (COLO 205 [15]): 3.8%; Activity (COLO 205 [16]): 6.6%; Activity (COLO 205 [17]): 89.1%; Activity (COLO 205 [18]): 3.3%; Activity (COLO 205 [19]): 6.2%; Activity (COLO 205 [20]): Dose-dependent effect
COC(=O)[C@]12CC[C@@H](C)[C@H](C)[C@H]1C1=CC[C@@H]3[C@@]4(C)CC(=O)[C@H](O)[C@@]5(C)COC(=C45)C[C@@]3(C)[C@]1(C)CC2	-62.9	18.2	18.2	18.2	
COC(=O)[C@]12CC[C@@H](C)[C@H](C)[C@H]1C1=CC[C@@H]3[C@@]4(C)C=C(O)C(=O)C(C)=C4C(=O)C[C@@]3(C)[C@]1(C)CC2	67.8				
COC(=O)[C@]12CC[C@@H](C)[C@H](C)[C@H]1C1=CC[C@@H]3[C@@]4(C)CC(=O)[C@H](OC(=O)/C=C/c5ccccc5)[C@@]5(C)COC(=C45)C[C@@]3(C)[C@]1(C)CC2	78.2				
COC(=O)[C@]12CC[C@@H](C)[C@H](C)[C@H]1C1=CC(=O)[C@@H]3[C@@]4(C)C[C@@H](O)[C@H](O)[C@@]5(C)COC(=C45)C[C@@]3(C)[C@]1(C)CC2	51.5				
COC(=O)[C@]12CC[C@@H](C)[C@H](C)[C@H]1C1=CC[C@@H]3[C@@]4(C)C=C(O)C(=O)C(C)=C4CC[C@@]3(C)[C@]1(C)CC2	31.7	12	12	12	
COC(=O)[C@]12CC[C@@H](C)[C@H](C)[C@H]1C1=CC[C@@H]3[C@@]4(C)C[C@@H](OC(=O)/C=C/c5ccccc5)[C@H](O)[C@@](C)(CO)[C@@H]4[C@H](O)C[C@@]3(C)[C@]1(C)CC2	-4.8	2.4	2.4	2.4	
COC(=O)[C@]12CC[C@@H](C)[C@H](C)[C@H]1C1=CC[C@@H]3[C@@]4(C)C[C@@H](OC(C)=O)[C@H](O)[C@@](C)(CO)[C@@H]4[C@H](O)C[C@@]3(C)[C@]1(C)CC2	-79.2	11	11	11	
COC(=O)[C@]12CC[C@@H](C)[C@H](C)[C@H]1C1=CC[C@@H]3[C@@]4(C)C/C(=N\O)[C@H](O)[C@@]5(C)COC(=C45)C[C@@]3(C)[C@]1(C)CC2	-76.9	6.6	6.6	6.6	
C[C@H]1[C@H](C)CC[C@]2(C(=O)O)CC[C@]3(C)C(=CC[C@@H]4[C@@]5(C)C[C@@H](O)[C@H](O)[C@@](C)(CO)[C@@H]5[C@H](O)C[C@]43C)[C@H]12 [MADECASSIC ACID]	99.2				

Source: ChEMBL document CHEMBL4334460, “Madecassic Acid Derivatives as Potential Anticancer Agents: Synthesis and Cytotoxic Evaluation” (2019)
